Assay results published in ChEMBL document CHEMBL4270613, “Design, synthesis, biological evaluation and structure-activity relationship of sophoridine derivatives bearing pyrrole or indole scaffold as potential antitumor agents” (Eur J Med Chem, 2018).
Active and inactive are the calls of the source. No cut-off for these calls is given here.

Experiments:
[1] = system: HepG2; test: Antiproliferative activity against human HepG2 cells after 48 hrs by MTT assay; format: functional, cell-based; settings: HepG2, 48 h
How it was run: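 HepG2 exposed to compounds for 48 h; MTT readout; camptothecin positive control; IC50 calculated; mean ± SD of three independent experiments, each in triplicate.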

[2] = system: HepG2; test: Antitumor activity against human HepG2 cells xenografted in nude mouse assessed as tumor growth inhibition at 40 mg/kg for 25 days; format: functional, organism-based
How it was run: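 HepG2 xenografts were grown in nude mice and dosed at 40 mg/kg alongside a vehicle group. Tumour volume and body weight were recorded every 2 days. At the end, tumours were excised and weighed. Groups were compared with the vehicle group.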

[3] = system: CNE; test: Antiproliferative activity against human CNE1 cells after 72 hrs by MTT assay; format: functional, cell-based
[4] = system: MCF7; test: Antiproliferative activity against human MCF7 cells after 72 hrs by MTT assay; format: functional, cell-based; settings: MCF7, 72 h
[5] = system: SMMC-7721; test: Antiproliferative activity against human SMMC7721 cells after 72 hrs by MTT assay; format: functional, cell-based; settings: SMMC-7721, 72 h
[6] = system: CNE-2; test: Antiproliferative activity against human CNE2 cells after 72 hrs by MTT assay; format: functional, cell-based; settings: CNE-2, 72 h
[7] = system: HeLa; test: Antiproliferative activity against human HeLa cells after 72 hrs by MTT assay; format: functional, cell-based
[8] = system: HepG2; test: Antiproliferative activity against human HepG2 cells after 72 hrs by MTT assay; format: functional, cell-based; settings: HepG2, 72 h

IC50 [1] [µM]	Compound	also measured
4.16	COc1ccc(Br)c(Cn2cc(/C=C3\CC[C@@H]4[C@H]5CCCN6CCC[C@H](CN4C3=O)[C@@H]56)c3ccccc32)c1	–
–	O=C1CCC[C@@H]2[C@H]3CCCN4CCC[C@H](CN12)[C@@H]34	TGI [2]: inactive
16.3	Cc1ccccc1Cn1cc(/C=C2\CC[C@@H]3[C@H]4CCCN5CCC[C@H](CN3C2=O)[C@@H]45)c2ccccc21	–
6.95	O=C1/C(=C/c2cn(Cc3ccccc3)c3ccccc23)CC[C@@H]2[C@H]3CCCN4CCC[C@H](CN12)[C@@H]34	–
30.1	COc1ccc(Cn2cccc2/C=C2\CC[C@@H]3[C@H]4CCCN5CCC[C@H](CN3C2=O)[C@@H]45)cc1	–
> 50	COc1ccc2c(ccn2Cc2ccc(OCc3ccccc3)cc2)c1	–
9.39	Cc1ccc(Cn2cc(/C=C3\CC[C@@H]4[C@H]5CCCN6CCC[C@H](CN4C3=O)[C@@H]56)c3ccccc32)cc1	–
21.2	COc1cc(Cn2cccc2/C=C2\CC[C@@H]3[C@H]4CCCN5CCC[C@H](CN3C2=O)[C@@H]45)cc(OC)c1	–
5.72	COc1ccc2c(c1)c(/C=C1\CC[C@@H]3[C@H]4CCCN5CCC[C@H](CN3C1=O)[C@@H]45)cn2Cc1ccc(OCc2ccc(OC(F)(F)F)cc2)cc1	–
8.23	COc1ccc(Cn2cc(/C=C3\CC[C@@H]4[C@H]5CCCN6CCC[C@H](CN4C3=O)[C@@H]56)c3ccccc32)cc1	–
8.27	Cc1cccc(Cn2cc(/C=C3\CC[C@@H]4[C@H]5CCCN6CCC[C@H](CN4C3=O)[C@@H]56)c3ccccc32)c1	–
5.86	COc1ccc2c(c1)c(/C=C1\CC[C@@H]3[C@H]4CCCN5CCC[C@H](CN3C1=O)[C@@H]45)cn2Cc1ccc(OCc2ccc(C(C)(C)C)cc2)cc1	–
12.8	O=C1/C(=C/c2cn(Cc3ccc4ccccc4c3)c3ccccc23)CC[C@@H]2[C@H]3CCCN4CCC[C@H](CN12)[C@@H]34	–
3.97	COc1ccc2c(c1)c(/C=C1\CC[C@@H]3[C@H]4CCCN5CCC[C@H](CN3C1=O)[C@@H]45)cn2Cc1ccc(OCc2ccc(Cl)cc2)cc1	–
4.56	Cc1cc(C)cc(Cn2cc(/C=C3\CC[C@@H]4[C@H]5CCCN6CCC[C@H](CN4C3=O)[C@@H]56)c3ccccc32)c1	–
17.4	O=C1/C(=C/c2cccn2Cc2ccccc2Cl)CC[C@@H]2[C@H]3CCCN4CCC[C@H](CN12)[C@@H]34	–
15.4	O=C1/C(=C/c2cn(Cc3ccccc3Br)c3ccccc23)CC[C@@H]2[C@H]3CCCN4CCC[C@H](CN12)[C@@H]34	–
26.5	O=C1/C(=C/c2cccn2Cc2ccc(OC(F)(F)F)cc2)CC[C@@H]2[C@H]3CCCN4CCC[C@H](CN12)[C@@H]34	–

Compound	IC50 [1] [µM]	also measured
CC[C@@]1(O)C(=O)OCc2c1cc1n(c2=O)Cc2cc3ccccc3nc2-1 [CAMPTOTHECIN]	6.08	IC50 [3]: 0.34 µM; IC50 [4]: 0.42 µM; IC50 [5]: 1.08 µM; IC50 [6]: 0.98 µM; IC50 [7]: 0.66 µM; IC50 [8]: 1.36 µM
